Assay results taken from paper PMC6262736 (Pharmacology Research & Perspectives, 2018).
Like-named read-outs stand apart in the source and are kept apart here.

Legend:
SMN protein [1] = test: SMN protein levels in tissues of C/C‐allele SMA mice; assay type: in vivo; settings: 10 mg/kg/day PO, 10 days, Study 12
Outline: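 Adult C/C-allele SMA mice (FVB.129(B6) background) started dosing at ~7 weeks. Dosing was once-daily oral, as a suspension in 0.5% HPMC/0.1% Tween 80. Mice were killed by CO2 1 h after the last dose; tissues were unperfused, homogenized and diluted in RIPA. SMN was measured by HTRF in duplicate (averaged) against a recombinant human SMN standard curve, and total protein by BCA. Result: SMN/total protein per treated mouse ÷ vehicle-group mean.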

human MDR1 = human MDR1 (Homo sapiens, UniProt P08183); test: Bidirectional transport assay in L‐MDR1 cells; assay type: in vitro ADME; settings: 1 μM
Sequence of human MDR1 (P08183 whole entry): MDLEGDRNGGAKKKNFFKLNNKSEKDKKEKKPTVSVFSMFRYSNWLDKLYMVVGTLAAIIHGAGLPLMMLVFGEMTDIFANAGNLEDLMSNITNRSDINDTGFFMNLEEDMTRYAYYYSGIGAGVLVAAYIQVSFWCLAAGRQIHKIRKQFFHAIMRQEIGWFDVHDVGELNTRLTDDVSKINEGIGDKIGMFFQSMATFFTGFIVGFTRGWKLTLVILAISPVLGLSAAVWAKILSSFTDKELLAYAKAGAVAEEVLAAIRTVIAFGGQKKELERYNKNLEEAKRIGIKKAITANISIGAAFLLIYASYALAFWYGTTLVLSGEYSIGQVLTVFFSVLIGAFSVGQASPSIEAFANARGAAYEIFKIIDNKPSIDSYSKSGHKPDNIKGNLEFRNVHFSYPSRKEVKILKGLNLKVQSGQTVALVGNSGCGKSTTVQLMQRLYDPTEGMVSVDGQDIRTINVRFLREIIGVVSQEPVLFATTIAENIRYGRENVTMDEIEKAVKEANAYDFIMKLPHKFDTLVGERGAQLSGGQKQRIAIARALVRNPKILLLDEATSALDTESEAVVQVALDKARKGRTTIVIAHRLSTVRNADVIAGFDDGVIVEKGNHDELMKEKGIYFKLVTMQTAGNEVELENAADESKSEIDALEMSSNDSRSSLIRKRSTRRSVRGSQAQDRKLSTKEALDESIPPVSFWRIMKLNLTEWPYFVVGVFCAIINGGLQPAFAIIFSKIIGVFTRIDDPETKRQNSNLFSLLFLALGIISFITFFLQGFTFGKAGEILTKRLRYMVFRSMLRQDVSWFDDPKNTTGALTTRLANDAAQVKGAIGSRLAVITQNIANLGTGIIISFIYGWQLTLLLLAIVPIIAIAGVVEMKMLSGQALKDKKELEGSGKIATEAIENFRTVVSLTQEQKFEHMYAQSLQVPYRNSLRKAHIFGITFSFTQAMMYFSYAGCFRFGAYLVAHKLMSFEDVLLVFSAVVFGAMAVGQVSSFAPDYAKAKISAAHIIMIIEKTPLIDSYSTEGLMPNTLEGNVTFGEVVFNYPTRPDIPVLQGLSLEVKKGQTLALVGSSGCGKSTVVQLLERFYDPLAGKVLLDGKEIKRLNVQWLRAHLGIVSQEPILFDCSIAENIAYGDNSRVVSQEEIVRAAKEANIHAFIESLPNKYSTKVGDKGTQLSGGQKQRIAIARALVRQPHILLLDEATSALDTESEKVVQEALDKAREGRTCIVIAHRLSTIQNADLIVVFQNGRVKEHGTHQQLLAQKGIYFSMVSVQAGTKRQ
Outline: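 Transport run in LLC-PK1 or MDCKII cells, parental or transfected (L-MDR1 human MDR1, L-Mdr1a rodent Mdr1a, M-BCRP human BCRP, M-Bcrp rodent Bcrp). Cells were grown on semipermeable inserts and assayed bidirectionally on day 3 or 4 after seeding. Donor medium held 1 μM test compound plus 10 μM Lucifer yellow to check monolayer integrity. Receiver medium lacked phenol red, with or without inhibitor: zosuquidar 1 μM for MDR1/Mdr1a, Ko143 1 μM for BCRP/Bcrp. Reference substrates served as activity controls.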

[2] = Phase 1 MOONFISH trial, patients with Type 2 and 3 SMA; ref NCT03032172; cited from earlier work
[3] = monkeys; dosing in MOONFISH suspended because of it; ref not given; cited from earlier work
SMN protein [4] = test: SMN protein levels in brain and muscle of SMNΔ7 mice; assay type: in vivo; settings: 7 days of once daily dosing, Study 4
SMN protein [5] = settings: SUNFISH Part 1 early interim data, dose‐dependent; cited from earlier work
[6] = Plasma, brain and CSF drug levels in rats; assay type: in vivo; settings: Wistar, rat, brain / total plasma, po, 7.5 mg/kg/day
[7] = Tissue distribution in cynomolgus monkeys; assay type: in vivo, cynomolgus monkeys (Macaca fascicularis); settings: for concentration at 7 days / Kp at 7 days / concentration at 6 weeks after the last dose: cynomolgus monkey, oral, 3 mg/kg/day
SMNΔ7 mice = settings: dosed once daily for 219 days, Study 5; cited from earlier work
[8] = Predicted CSF‐to‐unbound plasma partition coefficient from L‐Mdr1a efflux ratio; parameters: species or system rat; settings: based on the rodent ER and model from ref 25
Outline: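 pKp,uu derived as 1/[(1−γ)+γ·ER], with γ fixed at 0.753 and ER being the efflux ratio measured in L-Mdr1a cells.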

severe SMA mice = settings: cited from earlier work
[9] = monkeys, Study 10, after 22 weeks' treatment‐free recovery period
[10] = two cynomolgus monkeys, Study 9

CCc1nc(C)cn2nc(-c3cc(=O)n4cc(C5CCN(C)CC5)cc(C)c4n3)cc12 [RG7800, 2‐(4‐ethyl‐6‐methyl‐pyrazolo[1,5‐a]pyrazin‐2‐yl)‐9‐methyl‐7‐(1‐methyl‐4‐piperidyl)pyrido[1,2‐a]pyrimidin‐4‐one]
SMN protein increase from baseline in heart (SMN protein [1]): 31%
SMN protein increase from baseline in muscle (SMN protein [1]): 23%
SMN protein increase in pancreas (SMN protein [1]): fourfold
substrate of human MDR1 (human MDR1): not a substrate of human MDR1
serious adverse events [2]: no serious adverse events were reported
findings in long‐term nonclinical safety studies [3]: off‐target retinal findings

Cc1cn2nc(-c3cc(=O)n4cc(N5CCNC6(CC6)C5)ccc4n3)cc(C)c2n1 [risdiplam, 7‐(4,7‐diazaspiro[2.5]octan‐7‐yl)‐2‐(2,8‐dimethylimidazo[1,2‐b]pyridazin‐6‐yl)pyrido[1,2‐a]pyrimidin‐4‐one]
increase in SMN protein levels in brain (SMN protein [4]; 0.1 mg/kg/day): 28%
increase in SMN protein levels in muscle (SMN protein [4]; 0.1 mg/kg/day): 32%
increase in SMN protein levels in brain (SMN protein [4]; 1 mg/kg/day): 206%
increase in SMN protein levels in muscle (SMN protein [4]; 1 mg/kg/day): 210%
average increase in functional SMN protein in the blood of patients with SMA (SMN protein [5]): up to 2.5 fold
Kp at 90 days [6]: 0.92
concentration at 7 days ([7]; CSF): 53.5 ng/mL
Kp at 7 days ([7]; bone marrow / plasma): ~5
concentration at 7 days ([7]; brain): 783 ng/g
concentration at 6 weeks after the last dose ([7]; duodenum): < 1 ng/g
Kp at 7 days ([7]; kidney / plasma): 10
concentration at 6 weeks after the last dose ([7]; kidney): ~4 ng/g
concentration at 6 weeks after the last dose ([7]; larynx): < 1 ng/g
concentration at 6 weeks after the last dose ([7]; liver): ~4 ng/g
concentration at 7 days ([7]; muscle): 668 ng/g
concentration at 7 days ([7]; plasma (unbound)): 119 ng/mL
concentration at 7 days ([7]; plasma): 794 ng/mL
Kp at 7 days ([7]; spleen / plasma): ~5
concentration at 6 weeks after the last dose ([7]; spleen): < 1 ng/g
drug level in CSF [7, 9]: below the limit of quantification (BLQ)
drug level in brain [7, 9]: below the limit of quantification (BLQ)
drug level in plasma [7, 9]: below the limit of quantification (BLQ)
average cortex/brain stem concentrations ratio ([7]; monkeys, Study 10, n = 22): 1.10
difference of brain drug level from total plasma concentration [7, 10]: less than 30%
difference of heart drug level from total plasma concentration [7, 10]: less than 30%
difference of larynx drug level from total plasma concentration [7, 10]: less than 30%
difference of muscle drug level from total plasma concentration [7, 10]: less than 30%
survival of SMNΔ7 mice (SMNΔ7 mice): prolonged survival
predicted CSF‐to‐unbound plasma partition coefficient (pKp,uu) [8]: 0.33

nusinersen
median lifespan (severe SMA mice; intracerebroventricular administration): 16 days
median lifespan (severe SMA mice; subcutaneous injections): 108 days
